Test results as given in ChEMBL document CHEMBL1148274, “Bile acid amides derived from chiral amino alcohols: novel antimicrobials and antifungals” (Bioorg Med Chem Lett, 2004).
≈ marks a conversion by molar mass, not a printed value.

Tests used:
Aspergillus niger = experiment: Antifungal activity against Aspergillus niger was determined by twofold Micro-broth dilution assay; assay type: functional, organism-based
Procedure, shortened: (§1)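 Fungal strains tested by two-fold serial broth microdilution in microtitre plates. Cells diluted in phosphate-buffered saline to 10^6 cfu/mL and inoculated at a final 10^3 cells per 150 µL medium. Medium/inoculum and solvent controls were included. Incubation at 28 °C, then OD read at 600 nm. IC50 is the concentration at which growth is 50% of the control inoculum.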

Aspergillus flavus = experiment: Antifungal activity against Aspergillus flavus was determined by twofold Micro-broth dilution assay; assay type: functional, organism-based; procedure, shortened: as §1
Candida albicans = experiment: Antifungal activity against Candida albicans was determined by twofold Micro-broth dilution assay; assay type: functional, organism-based; procedure, shortened: as §1
Cryptococcus neoformans = experiment: Antifungal activity against Cryptococcus neoformans was determined by twofold Micro-broth dilution assay; assay type: functional, organism-based; procedure, shortened: as §1
Enterococcus faecalis = experiment: Antibacterial activity against gram positive bacteria Enterococcus faecalis was determined by twofold Micro-broth dilution assay; assay type: functional, organism-based
Procedure, shortened: (§2)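 Broth microdilution with two-fold serial dilutions of compound added to pre-inoculated microtitre plates. Inoculum diluted in phosphate-buffered saline to 10^6 cfu/mL, then plated at a final 10^3 cells per 150 µL medium. Controls were medium plus inoculum and a solvent control at the highest-concentration solvent level. Plates incubated at 37 °C and read by OD at 600 nm. IC50 is the concentration giving 50% of control-inoculum growth.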

Escherichia coli = experiment: Antibacterial activity against gram negative bacteria Escherichia coli was determined by twofold Micro-broth dilution assay; assay type: functional, organism-based; procedure, shortened: as §2
Klebsiella aerogenes = experiment: Antibacterial activity against gram negative bacteria Enterobacter aerogens was determined by twofold Micro-broth dilution assay; assay type: functional, organism-based; procedure, shortened: as §2
Histoplasma capsulatum = experiment: Antifungal activity against Histoplasma capsulatum was determined by twofold Micro-broth dilution assay; assay type: functional, organism-based
Procedure, shortened: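 Fungal broth microdilution. Cells were diluted to 10^6 cfu/mL in phosphate-buffered saline and seeded at a final 10^3 cells per well. Two-fold serial compound dilutions were added. Plates carried inoculum-only and solvent controls, the solvent matched to the highest concentration. After incubation at 28 °C, OD was read at 600 nm. IC50 is the concentration where growth is 50% of control.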

Nannizzia gypsea = experiment: Antifungal activity against Microsporum gypseum was determined by twofold Micro-broth dilution assay; assay type: functional, organism-based; procedure, shortened: as §1
Salmonella typhimurium = experiment: Antibacterial activity against gram negative bacteria Salmonella Typhimurium was determined by twofold Micro-broth dilution assay; assay type: functional, organism-based, Salmonella enterica subsp. enterica serovar Typhimurium; conditions: Salmonella enterica; procedure, shortened: as §2
Salmonella typhi = experiment: Antibacterial activity against gram negative bacteria Salmonella typhi was determined by twofold Micro-broth dilution assay; assay type: functional, organism-based, Salmonella enterica subsp. enterica serovar Typhi; conditions: Salmonella enterica
Staphylococcus aureus = experiment: Antibacterial activity against gram positive bacteria Staphylococcus aureus was determined by twofold Micro-broth dilution assay; assay type: functional, organism-based; procedure, shortened: as §2
Shigella flexneri = experiment: Antibacterial activity against gram negative bacteria Shigella flexenerii was determined by twofold Micro-broth dilution assay; assay type: functional, organism-based; procedure, shortened: as §2
Sporothrix schenckii = experiment: Antifungal activity against Sporothrix schenck ii was determined by twofold Micro-broth dilution assay; assay type: functional, organism-based; procedure, shortened: as §1
Streptococcus mutans = experiment: Antibacterial activity against gram positive bacteria Streptococcus mutans was determined by twofold Micro-broth dilution assay; assay type: functional, organism-based; procedure, shortened: as §2
Trichophyton rubrum = experiment: Antifungal activity against Trichophyton rubrum was determined by twofold Micro-broth dilution assay; assay type: functional, organism-based; procedure, shortened: as §1
[1] = tested on: Staphylococcus epidermidis; experiment: Antibacterial activity against gram positive bacteria Staphylococcus epidermidis was determined by twofold Micro-broth dilution assay; assay type: functional, organism-based; procedure, shortened: as §2
[2] = Aspergillus niger, read-out: IC50
[3] = Aspergillus flavus, read-out: IC50
[4] = Candida albicans, read-out: IC50
[5] = Nannizzia gypsea, read-out: IC50
[6] = Sporothrix schenckii, read-out: IC50
[7] = Trichophyton rubrum, read-out: IC50

Row | Compound | IC50 (Aspergillus niger; [2]) [µg/mL] | IC50 (Aspergillus flavus; [3]) [µg/mL] | IC50 (Candida albicans; [4]) [µg/mL] | IC50 (Cryptococcus neoformans) [µg/mL] | IC50 (Enterococcus faecalis) [µg/mL] | IC50 (Escherichia coli) [µg/mL] | IC50 (Klebsiella aerogenes) [µg/mL] | IC50 (Histoplasma capsulatum) [µg/mL] | IC50 (Nannizzia gypsea; [5]) [µg/mL] | IC50 (Salmonella typhimurium) [µg/mL] | IC50 (Salmonella typhi) [µg/mL] | IC50 (Staphylococcus aureus) [µg/mL] | IC50 (Shigella flexneri) [µg/mL] | IC50 (Sporothrix schenckii; [6]) [µg/mL] | IC50 (Streptococcus mutans) [µg/mL] | IC50 (Trichophyton rubrum; [7]) [µg/mL] | IC50 [1] [µg/mL] | also measured
1 | C[C@H](CCC(=O)N[C@H](CO)[C@H](O)c1ccc([N+](=O)[O-])cc1)[C@H]1CC[C@H]2[C@@H]3C(O)C[C@@H]4C[C@H](O)CC[C@]4(C)[C@H]3C[C@H](O)[C@]12C (some centres undefined) | > 250 | > 250 | > 250 | > 250 | 60 (≈ 99.5 µM) | > 250 | > 250 | > 250 | > 250 | > 250 | > 250 | 75 (≈ 124 µM) | > 250 | > 250 | 6 (≈ 9.95 µM) | > 250 | 100 (≈ 166 µM) | –
2 | C[C@H](CCC(=O)N[C@@H](CO)[C@@H](O)c1ccccc1)[C@H]1CC[C@H]2[C@@H]3CC[C@@H]4C[C@H](O)CC[C@]4(C)[C@H]3C[C@H](O)[C@]12C | > 250 | > 250 | > 250 | 62.5 (≈ 115 µM) | > 250 | > 250 | > 250 | > 250 | > 250 | > 250 | > 250 | > 250 | > 250 | > 250 | 60 (≈ 111 µM) | > 250 | 220 (≈ 406 µM) | –
3 | NYSTATIN | – | – | – | – | – | – | – | – | – | – | – | – | – | – | – | – | – | IC50 (Aspergillus niger): 2.5 µg/mL; IC50 (Aspergillus flavus): 2.5 µg/mL; IC50 (Candida albicans): 0.25 µg/mL; IC50 (Nannizzia gypsea): 3.125 µg/mL; IC50 (Sporothrix schenckii): 3.125 µg/mL; IC50 (Trichophyton rubrum): 2.5 µg/mL
4 | CN[C@H](CC(C)C)C(=O)N[C@H]1C(=O)N[C@@H](CC(N)=O)C(=O)N[C@H]2C(=O)N[C@H]3C(=O)N[C@H](C(=O)N[C@H](C(=O)O)c4cc(O)cc(O)c4-c4cc3ccc4O)[C@H](O)c3ccc(c(Cl)c3)Oc3cc2cc(c3O[C@@H]2O[C@H](CO)[C@@H](O)[C@H](O)[C@H]2O[C@H]2C[C@](C)(N)[C@H](O)[C@H](C)O2)Oc2ccc(cc2Cl)[C@H]1O [VANCOMYCIN] | – | – | – | – | 0.06 (≈ 0.0414 µM) | > 250 | > 250 | – | – | > 250 | > 250 | 0.12 (≈ 0.0828 µM) | > 250 | – | 0.12 (≈ 0.0828 µM) | – | 0.3 (≈ 0.207 µM) | –
5 | CN[C@@H]1[C@H](O[C@H]2[C@H](O[C@H]3[C@H](O)[C@@H](O)[C@H](N=C(N)N)[C@@H](O)[C@@H]3N=C(N)N)O[C@@H](C)[C@]2(O)C=O)O[C@@H](CO)[C@H](O)[C@H]1O [STREPTOMYCIN] | – | – | – | – | 1.25 (≈ 2.15 µM) | 1.25 (≈ 2.15 µM) | 1.25 (≈ 2.15 µM) | – | – | 1.25 (≈ 2.15 µM) | – | 0.3 (≈ 0.516 µM) | 1.25 (≈ 2.15 µM) | – | 0.12 (≈ 0.206 µM) | – | 0.12 (≈ 0.206 µM) | –
6 | C[C@H](CCC(=O)N[C@@H](CO)[C@@H](O)c1ccc([N+](=O)[O-])cc1)[C@H]1CC[C@H]2[C@@H]3CC[C@@H]4C[C@H](O)CC[C@]4(C)[C@H]3C[C@H](O)[C@]12C | > 250 | > 250 | > 250 | > 250 | 10 (≈ 17 µM) | > 250 | > 250 | > 250 | > 250 | > 250 | > 250 | > 250 | > 250 | > 250 | 30 (≈ 51.1 µM) | > 250 | > 250 | –
